According to paper PMC7439261 (ACS Omega, 2020):
In brackets after ≈: the same amount, converted by molar mass.

Legend:
[1] = tested on: test strains of H. pylori; test: Broth dilution bioassay MIC/MBC, text summary over test strains; format: cell-based; conditions: Helicobacter pylori
[2] = tested on: H. pylori ATCC 43504; test: Broth dilution bioassay MIC/MBC, ATCC 43504; format: cell-based; conditions: Helicobacter pylori; for MIC: ATCC43504, 48 h; for MBC: ATCC43504, 72 h
[3] = tested on: H. pylori OX.22; test: Broth dilution bioassay MIC/MBC, OX.22; format: cell-based; conditions: Helicobacter pylori; for MIC: OX.22, 48 h; for MBC: OX.22, 72 h
[4] = tested on: H. pylori OX.67; test: Broth dilution bioassay MIC/MBC, OX.67; format: cell-based, Helicobacter pylori; conditions: for MIC: H. pylori OX.67, broth dilution, 48 h; for MBC: OX.67, 72 h
[5] = tested on: H. pylori OX.64; test: Broth dilution bioassay MIC/MBC, OX.64; format: cell-based, Helicobacter pylori; conditions: for MIC: H. pylori OX.64, broth dilution, 48 h; for MBC: OX.64, 72 h
[6] = tested on: H. pylori ATCC 51932; test: Broth dilution bioassay MIC/MBC, ATCC 51932; format: cell-based; conditions: Helicobacter pylori; for MIC: ATCC51932, 48 h; for MBC: ATCC51932, 72 h
[7] = tested on: H. pylori OX.63; test: Broth dilution bioassay MIC/MBC, OX.63; format: cell-based, Helicobacter pylori; conditions: for MIC: H. pylori OX.63, broth dilution, 48 h; for MBC: OX.63, 72 h
[8] = tested on: H. pylori OX.83; test: Broth dilution bioassay MIC/MBC, OX.83; format: cell-based, Helicobacter pylori; conditions: for MIC: H. pylori OX.83, broth dilution, 48 h; for MBC: OX.83, 72 h
[9] = Sulforhodamine cytotoxicity assay, Jurkat; format: cell-based; conditions: human, Jurkat cells
How it was run: (§1)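 Cells were grown in EMEM with 10% FBS, 2 mM L-glutamine, 20 mM HEPES and antibiotics at 37 °C, 5% CO2. Passages were 4–20 for HeLa, MCF7 and Jurkat, and 2–5 for fibroblasts. Seeding per well for 24 h: HeLa 5×10^3, MCF7 and fibroblast 10^4, Jurkat 5×10^4. Test compound (0–200 mg/L, in DMSO) was added for 48 h. Cells were fixed with cold TCA, stained with 0.2% SRB, solubilised in 10 mM Tris and read at 492 nm. Camptothecin was the positive control. Triplicates, three independent experiments.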

[10] = Sulforhodamine cytotoxicity assay, fibroblast; format: cell-based; conditions: human, fibroblast cells derived from human foreskins
How it was run: as §1

[11] = Sulforhodamine cytotoxicity assay, HeLa; format: cell-based; conditions: human, HeLa cells
How it was run: as §1

[12] = Sulforhodamine cytotoxicity assay, text summary over four cell lines; format: cell-based; conditions: human
How it was run: as §1

[13] = Sulforhodamine cytotoxicity assay, MCF7; format: cell-based; conditions: human, MCF7 cells
How it was run: as §1

[14] = molecular target: H. pylori ATCC 43504 urease (Helicobacter pylori, UniProt P69996); test: Urease inhibition, salicylate-hypochlorite method; format: biochemical
Chain of H. pylori ATCC 43504 urease (P69996 whole entry): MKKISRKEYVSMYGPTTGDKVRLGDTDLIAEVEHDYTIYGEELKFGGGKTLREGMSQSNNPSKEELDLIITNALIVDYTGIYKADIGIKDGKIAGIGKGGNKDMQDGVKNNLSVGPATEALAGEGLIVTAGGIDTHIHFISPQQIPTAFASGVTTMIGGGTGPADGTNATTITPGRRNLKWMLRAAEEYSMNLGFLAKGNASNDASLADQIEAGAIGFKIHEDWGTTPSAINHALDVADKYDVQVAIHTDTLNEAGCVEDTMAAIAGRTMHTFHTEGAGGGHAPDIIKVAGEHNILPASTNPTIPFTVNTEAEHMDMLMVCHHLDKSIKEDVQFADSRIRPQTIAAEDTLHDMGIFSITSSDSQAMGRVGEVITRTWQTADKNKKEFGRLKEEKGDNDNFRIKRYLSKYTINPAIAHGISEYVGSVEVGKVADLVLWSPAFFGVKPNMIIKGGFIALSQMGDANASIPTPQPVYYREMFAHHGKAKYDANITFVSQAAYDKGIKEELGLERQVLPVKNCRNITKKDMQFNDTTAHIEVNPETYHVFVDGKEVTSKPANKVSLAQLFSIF
Chain of H. pylori ATCC 43504 urease (P14916 whole entry partner): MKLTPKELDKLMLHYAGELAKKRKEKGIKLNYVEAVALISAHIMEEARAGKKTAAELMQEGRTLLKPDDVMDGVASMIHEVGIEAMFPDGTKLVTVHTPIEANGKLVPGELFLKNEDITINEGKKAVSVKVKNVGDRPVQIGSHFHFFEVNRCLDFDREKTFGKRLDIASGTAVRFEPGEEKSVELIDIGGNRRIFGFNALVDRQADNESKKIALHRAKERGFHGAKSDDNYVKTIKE
How it was run: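 Crude H. pylori ATCC 43504 urease, 0.25 μg (0.04 U), in EDTA–sodium phosphate buffer pH 7.3, was preincubated with test compound at 37 °C for 90 min at 50 rpm. Urea solution (10 mM, as added) was then incubated for 30 min. Ammonia was measured by the salicylate–nitroprusside/alkaline hypochlorite method at 625 nm. Thiourea was the reference inhibitor. IC50 is molar. Triplicates, three independent experiments.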

[15] = Helicobacter pylori, OX.67, 48 h
[16] = Helicobacter pylori, OX.64, 48 h
[17] = Helicobacter pylori, OX.63, 48 h
[18] = Helicobacter pylori, OX.83, 48 h

Compound	MIC [1] [µg/mL]	MIC [2] [µg/mL]	MBC [2] [µg/mL]	MIC [3] [µg/mL]	MBC [3] [µg/mL]	MIC [4, 15] [µg/mL]	MBC ([4]; Helicobacter pylori) [µg/mL]	MIC [5] [µg/mL]	MIC [5, 16] [µg/mL]	MBC ([5]; Helicobacter pylori) [µg/mL]	MIC [6] [µg/mL]	MBC [6] [µg/mL]	MIC [7] [µg/mL]	MIC [7, 17] [µg/mL]	MBC ([7]; Helicobacter pylori) [µg/mL]	MIC [8, 18] [µg/mL]	MBC ([8]; Helicobacter pylori) [µg/mL]	other results
CC[C@H]1OC(=O)[C@H](C)[C@@H](O[C@H]2C[C@@](C)(OC)[C@@H](O)[C@H](C)O2)[C@H](C)[C@@H](O[C@@H]2O[C@H](C)C[C@H](N(C)C)[C@H]2O)[C@](C)(O)C[C@@H](C)CN(C)[C@H](C)[C@@H](O)[C@]1(C)O [azithromycin]	16 to 32 (≈ 21.4 to 42.7 µM)	0.5 (≈ 0.668 µM)	1 (≈ 1.34 µM)	0.5 (≈ 0.668 µM)	1 (≈ 1.34 µM)	64 (≈ 85.4 µM)	128 (≈ 171 µM)	16 (≈ 21.4 µM)	16 to 32 (≈ 21.4 to 42.7 µM)	128 (≈ 171 µM)	0.5 (≈ 0.668 µM)	1 (≈ 1.34 µM)	32 (≈ 42.7 µM)	32 to 64 (≈ 42.7 to 85.4 µM)	128 (≈ 171 µM)	64 (≈ 85.4 µM)	128 (≈ 171 µM)	MIC [4]: 32 µg/mL (≈ 42.7 µM); MIC [8]: 32 µg/mL (≈ 42.7 µM)
CC[C@@]1(O)C(=O)OCc2c1cc1n(c2=O)Cc2cc3ccccc3nc2-1 [camptothecin, reference compound]																		CC50 at 48 h [9]: 5 ng/mL (≈ 0.0144 µM); CC50 at 48 h [10]: 1.57 µg/mL (≈ 4.51 µM); CC50 at 48 h [11]: 0.89 µg/mL (≈ 2.55 µM); CC50 at 48 h [12]: 0.005 to 1.57 µg/mL (≈ 0.0144 to 4.51 µM); CC50 at 48 h [13]: 5 ng/mL (≈ 0.0144 µM)
CC[C@H]1OC(=O)[C@H](C)[C@@H](O[C@H]2C[C@@](C)(OC)[C@@H](O)[C@H](C)O2)[C@H](C)[C@@H](O[C@@H]2O[C@H](C)C[C@H](N(C)C)[C@H]2O)[C@](C)(O)C[C@@H](C)C(=O)[C@H](C)[C@@H](O)[C@]1(C)O [erythromycin]		0.063 (≈ 0.0858 µM)	0.125 (≈ 0.17 µM)		128 (≈ 174 µM)	64 (≈ 87.2 µM)	128 (≈ 174 µM)		16 to 32 (≈ 21.8 to 43.6 µM)	128 (≈ 174 µM)	0.063 (≈ 0.0858 µM)	0.125 (≈ 0.17 µM)			128 (≈ 174 µM)	64 (≈ 87.2 µM)	128 (≈ 174 µM)	
C[C@H]1COc2c(N3CCN(C)CC3)c(F)cc3c(=O)c(C(=O)O)cn1c23 [levofloxacin]	32 (≈ 88.6 µM)	0.125 (≈ 0.346 µM)	0.25 (≈ 0.692 µM)	0.063 (≈ 0.174 µM)	0.5 (≈ 1.38 µM)	0.063 (≈ 0.174 µM)	0.25 (≈ 0.692 µM)	32 (≈ 88.6 µM)	16 to 32 (≈ 44.3 to 88.6 µM)	128 (≈ 354 µM)	0.125 (≈ 0.346 µM)	0.25 (≈ 0.692 µM)		0.063 (≈ 0.174 µM)	0.5 (≈ 1.38 µM)	0.75 (≈ 2.08 µM)	1.25 (≈ 3.46 µM)	
Cc1ncc([N+](=O)[O-])n1CCO [metronidazole]		32 (≈ 187 µM)	192 (≈ 1120 µM)	32 (≈ 187 µM)	256 (≈ 1500 µM)	2 (≈ 11.7 µM)	4 (≈ 23.4 µM)	32 (≈ 187 µM)	16 to 32 (≈ 93.5 to 187 µM)	256 (≈ 1500 µM)	2 (≈ 11.7 µM)	4 (≈ 23.4 µM)	64 (≈ 374 µM)	32 to 64 (≈ 187 to 374 µM)	256 (≈ 1500 µM)	1 (≈ 5.84 µM)	2 (≈ 11.7 µM)	MIC ([1]; 48 h): 24 to 64 µg/mL (≈ 140 to 374 µM)
NC(N)=S [thiourea, reference compound]																		IC50 ([14]; read-out: IC50 (95% CL), urease crude, preincubation 90 min, pH 7.3): 573 µM; slope ± SE ([14]; slope of dose-response curve of percentage of urease inhibition): 1.79 ± 0.093
